Measurements from ChEMBL document CHEMBL1833861 (J Med Chem, 2011).
Calls of active or inactive are those of the source. The calls are words filed in the database; no cut-off is given here.

Tests used:
Mus musculus [1] = test: Antidepressant activity in BALB/cJ mouse assessed as decrease in immobility time at 10 mg/kg, po after 30 mins by forced swim test; assay type: functional, organism-based; set-up: dose 10 mg/kg
In short: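 Male BALB/cJ mice, 8–10 weeks old, dosed by oral gavage with compound in injectable water (10 mL/kg). Sertraline served as positive control. Forced swim begins 30 min after dosing, in a cylinder with 12 cm of 23 ± 1 °C water; total immobility recorded over 6 min. ANOVA followed by Newman-Keuls post hoc test.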

Mus musculus [2] = test: Antidepressant activity in BALB/cJ mouse assessed as decrease in immobility time at 1 mg/kg, ip after 30 mins by forced swim test; assay type: functional, organism-based; set-up: dose 1 mg/kg
In short: (§1)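 Male BALB/cJ mice, 8–10 weeks old; compound in injectable water given ip at 10 mL/kg. Sertraline (10 or 20 mg/kg) served as positive control. 30 min post-dose, each mouse placed in a glass cylinder with 12 cm of 23 ± 1 °C water; immobility (floating) timed over a 6 min trial. n = 10/group; ANOVA with post hoc test.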

Mus musculus [3] = test: Antidepressant activity in BALB/cJ mouse assessed as decrease in immobility time at 3 mg/kg, ip after 30 mins by forced swim test; assay type: functional, organism-based; set-up: dose 3 mg/kg; in short: as §1
Mus musculus [4] = test: Ex vivo receptor occupancy at beta2 nAChR in BALB/cJ mouse brain at 3 mg/kg, ip after 30 mins; assay type: functional; conditions: route intraperitoneal
In short: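 Male BALB/cJ mice, 8–10 weeks old, dosed IP at 3 mg/kg (water vehicle, 10 mL/kg); vehicle controls received water. Brains collected 30 min after dosing, matching the forced-swim timing. β2* nAChR occupancy measured ex vivo in thalamus.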

[5] = target: T1, Neuronal acetylcholine receptor; alpha4/beta2 (Rattus norvegicus, UniProt P09483+P12390); test: Displacement of [3H]epibatidine from rat alpha4beta2 receptor expressed in HEK cells; assay type: cell-based, HEK293
In short: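 Competition binding of [3H]epibatidine to membrane fractions from HEK cells stably transfected with rat α4 and β2 subunits; Ki values for blockade of specific binding.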

[6] = target: Neuronal acetylcholine receptor; alpha2/beta2 (Rattus norvegicus, UniProt P12389+P12390); test: Displacement of [3H]epibatidine from rat alpha2beta2 receptor; assay type: protein-complex assay
[7] = target: Neuronal acetylcholine receptor; alpha3/beta2 (Rattus norvegicus, UniProt P04757+P12390); test: Displacement of [3H]epibatidine from rat alpha3beta2 receptor; assay type: protein-complex assay
[8] = target: T2, Neuronal acetylcholine receptor; alpha4/beta2 (Homo sapiens, UniProt P17787+P43681); test: Antagonist activity at human alpha4beta2 nAChR expressed in SH-EP1 cells assessed as inhibition of carbamylcholine-induced 86Rb+ ion efflux by liquid scintillation counting relative to mecamylamine; assay type: functional, cell-based
[9] = target: Neuronal acetylcholine receptor; alpha2/beta4 (Rattus norvegicus, UniProt P12389+P12392); test: Displacement of [3H]epibatidine from rat alpha2beta4 receptor; assay type: protein-complex assay
[10] = target: Neuronal acetylcholine receptor; alpha3/beta4 (Rattus norvegicus, UniProt P04757+P12392); test: Displacement of [3H]epibatidine from rat alpha3beta4 nAChR receptor; assay type: protein-complex assay
[11] = target: T2, Neuronal acetylcholine receptor; alpha4/beta2; test: Antagonist activity at human alpha4beta2 nAChR expressed in SH-EP1 cells assessed as inhibition of carbamylcholine-induced 86Rb+ ion efflux by liquid scintillation counting; assay type: functional, cell-based
[12] = target: T2, Neuronal acetylcholine receptor; alpha4/beta2; test: Agonist activity at human alpha4beta2 nAChR expressed in human SH-EP1 cells assessed as increase of carbamylcholine-induced 86Rb+ ion efflux by liquid scintillation counting; assay type: functional, cell-based
[13] = target: T1, Neuronal acetylcholine receptor; alpha4/beta2; test: Displacement of [3H]epibatidine from rat alpha4beta2 nAChR receptor; assay type: protein-complex assay
Rattus norvegicus = organism: Rattus norvegicus; test: Selectivity ratio of Ki for rat alpha4beta2 nAChR over Ki for rat alpha3beta4 nAChR
[14] = target: T2, Neuronal acetylcholine receptor; alpha4/beta2; test: Agonist activity at human alpha4beta2 nAChR expressed in human SH-EP1 cells assessed as increase of carbamylcholine-induced 86Rb+ ion efflux by liquid scintillation counting relative to carbamylcholine; assay type: functional, cell-based
[15] = target: Neuronal acetylcholine receptor; alpha4/beta4 (Rattus norvegicus, UniProt P09483+P12392); test: Displacement of [3H]epibatidine from rat alpha4beta4 nAChR receptor; assay type: protein-complex assay
Mus musculus [16] = test: Antidepressant activity in BALB/cJ mouse assessed as decrease in immobility time at 30 mg/kg, ip after 30 mins by forced swim test; assay type: functional, organism-based; set-up: dose 30 mg/kg; in short: as §1

T1 sequence (P09483 whole entry): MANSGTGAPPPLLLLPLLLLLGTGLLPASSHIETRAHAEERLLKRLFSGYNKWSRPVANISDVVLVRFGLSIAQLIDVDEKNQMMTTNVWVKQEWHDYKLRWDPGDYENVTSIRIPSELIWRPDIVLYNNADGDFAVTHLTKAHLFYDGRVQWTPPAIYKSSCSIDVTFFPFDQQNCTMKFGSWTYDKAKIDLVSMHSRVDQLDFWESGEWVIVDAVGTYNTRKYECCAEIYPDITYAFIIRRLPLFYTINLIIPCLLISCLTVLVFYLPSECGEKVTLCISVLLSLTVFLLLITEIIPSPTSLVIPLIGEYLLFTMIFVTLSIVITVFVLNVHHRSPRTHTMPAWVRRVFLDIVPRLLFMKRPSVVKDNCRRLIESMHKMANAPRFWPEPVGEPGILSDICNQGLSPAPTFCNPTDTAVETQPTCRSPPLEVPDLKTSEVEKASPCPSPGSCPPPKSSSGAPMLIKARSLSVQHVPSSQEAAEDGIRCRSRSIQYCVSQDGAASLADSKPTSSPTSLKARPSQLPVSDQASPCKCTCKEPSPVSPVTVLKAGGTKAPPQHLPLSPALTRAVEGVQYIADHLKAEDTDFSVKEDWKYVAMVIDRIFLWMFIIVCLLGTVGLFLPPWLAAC
T1 sequence (P12390 whole entry): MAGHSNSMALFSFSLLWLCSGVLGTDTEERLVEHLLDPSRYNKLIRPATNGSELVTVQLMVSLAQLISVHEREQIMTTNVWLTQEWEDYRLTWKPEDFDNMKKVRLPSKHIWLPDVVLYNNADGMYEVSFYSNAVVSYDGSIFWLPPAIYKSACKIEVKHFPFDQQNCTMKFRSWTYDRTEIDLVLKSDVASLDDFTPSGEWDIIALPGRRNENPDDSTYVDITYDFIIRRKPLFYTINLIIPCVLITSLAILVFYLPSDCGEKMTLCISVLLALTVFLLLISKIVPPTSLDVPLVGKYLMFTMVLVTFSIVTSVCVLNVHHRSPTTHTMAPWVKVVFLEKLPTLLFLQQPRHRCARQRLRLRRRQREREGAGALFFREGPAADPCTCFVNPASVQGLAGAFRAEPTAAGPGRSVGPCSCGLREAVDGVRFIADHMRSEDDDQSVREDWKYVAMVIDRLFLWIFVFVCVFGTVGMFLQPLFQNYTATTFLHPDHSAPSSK
T2 sequence (P17787 whole entry): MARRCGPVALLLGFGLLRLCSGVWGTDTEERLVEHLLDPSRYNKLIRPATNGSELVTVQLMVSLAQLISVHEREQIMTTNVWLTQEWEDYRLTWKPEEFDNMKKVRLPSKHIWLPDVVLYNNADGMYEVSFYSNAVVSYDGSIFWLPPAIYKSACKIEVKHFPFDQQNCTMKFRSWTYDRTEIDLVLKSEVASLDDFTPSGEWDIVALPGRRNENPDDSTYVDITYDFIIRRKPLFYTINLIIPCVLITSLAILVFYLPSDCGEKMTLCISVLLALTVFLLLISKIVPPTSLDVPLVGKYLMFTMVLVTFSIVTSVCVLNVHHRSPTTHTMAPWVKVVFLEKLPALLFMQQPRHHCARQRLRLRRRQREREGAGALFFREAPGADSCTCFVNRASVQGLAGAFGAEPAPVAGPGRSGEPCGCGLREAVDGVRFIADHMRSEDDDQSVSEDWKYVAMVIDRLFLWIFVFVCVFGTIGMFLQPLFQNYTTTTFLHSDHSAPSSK
T2 sequence (P43681 whole entry): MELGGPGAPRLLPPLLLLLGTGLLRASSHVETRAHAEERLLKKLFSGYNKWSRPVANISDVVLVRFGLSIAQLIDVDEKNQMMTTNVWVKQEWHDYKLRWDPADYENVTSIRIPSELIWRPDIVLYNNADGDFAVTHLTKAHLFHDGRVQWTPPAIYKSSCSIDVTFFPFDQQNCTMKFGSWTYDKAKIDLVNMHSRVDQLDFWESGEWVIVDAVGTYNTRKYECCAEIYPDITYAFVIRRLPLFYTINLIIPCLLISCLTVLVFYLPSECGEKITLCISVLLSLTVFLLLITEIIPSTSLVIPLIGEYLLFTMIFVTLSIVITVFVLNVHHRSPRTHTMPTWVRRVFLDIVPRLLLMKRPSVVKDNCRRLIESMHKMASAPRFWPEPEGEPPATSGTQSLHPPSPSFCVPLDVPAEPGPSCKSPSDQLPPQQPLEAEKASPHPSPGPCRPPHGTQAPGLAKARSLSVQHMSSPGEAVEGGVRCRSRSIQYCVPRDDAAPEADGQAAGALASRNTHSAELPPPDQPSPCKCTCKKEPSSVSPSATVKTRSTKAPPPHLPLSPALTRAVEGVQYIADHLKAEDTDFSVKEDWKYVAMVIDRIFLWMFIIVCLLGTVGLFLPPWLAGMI
Chain of Neuronal acetylcholine receptor; alpha3/beta4 (P04757 whole entry): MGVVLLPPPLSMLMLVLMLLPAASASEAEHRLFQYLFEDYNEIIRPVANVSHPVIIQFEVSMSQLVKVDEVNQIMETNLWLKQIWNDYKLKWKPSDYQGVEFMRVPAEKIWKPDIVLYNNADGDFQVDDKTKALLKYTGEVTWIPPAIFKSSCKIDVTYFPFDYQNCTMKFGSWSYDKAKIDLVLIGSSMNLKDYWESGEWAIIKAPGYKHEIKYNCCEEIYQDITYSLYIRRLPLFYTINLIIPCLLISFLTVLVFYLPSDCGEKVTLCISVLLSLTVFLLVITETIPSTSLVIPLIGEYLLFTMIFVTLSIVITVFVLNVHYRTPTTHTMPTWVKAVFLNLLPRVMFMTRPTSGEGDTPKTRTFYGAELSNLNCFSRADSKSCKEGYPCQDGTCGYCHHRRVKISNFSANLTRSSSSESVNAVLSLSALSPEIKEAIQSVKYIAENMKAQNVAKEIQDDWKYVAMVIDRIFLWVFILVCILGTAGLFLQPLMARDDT
Chain of Neuronal acetylcholine receptor; alpha3/beta4 (P12392 whole entry): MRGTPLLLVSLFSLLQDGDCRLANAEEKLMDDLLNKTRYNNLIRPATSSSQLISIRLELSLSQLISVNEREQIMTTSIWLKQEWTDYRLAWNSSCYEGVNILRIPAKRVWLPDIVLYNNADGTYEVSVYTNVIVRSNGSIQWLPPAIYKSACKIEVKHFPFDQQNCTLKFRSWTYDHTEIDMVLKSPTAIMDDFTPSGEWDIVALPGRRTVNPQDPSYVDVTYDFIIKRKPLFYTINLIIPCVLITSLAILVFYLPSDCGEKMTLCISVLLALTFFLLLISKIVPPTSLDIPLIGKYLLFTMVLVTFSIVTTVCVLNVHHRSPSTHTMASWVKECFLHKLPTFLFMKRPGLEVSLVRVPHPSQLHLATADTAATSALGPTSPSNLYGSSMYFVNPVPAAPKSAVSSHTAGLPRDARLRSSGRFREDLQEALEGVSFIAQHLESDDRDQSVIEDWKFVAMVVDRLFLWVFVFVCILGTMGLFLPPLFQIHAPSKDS
Chain of Neuronal acetylcholine receptor; alpha3/beta2 (P04757 whole entry): as the sequence (P04757 whole entry) above
Chain of Neuronal acetylcholine receptor; alpha3/beta2 (P12390 whole entry): as the sequence (P12390 whole entry) above
Chain of Neuronal acetylcholine receptor; alpha2/beta2 (P12389 whole entry): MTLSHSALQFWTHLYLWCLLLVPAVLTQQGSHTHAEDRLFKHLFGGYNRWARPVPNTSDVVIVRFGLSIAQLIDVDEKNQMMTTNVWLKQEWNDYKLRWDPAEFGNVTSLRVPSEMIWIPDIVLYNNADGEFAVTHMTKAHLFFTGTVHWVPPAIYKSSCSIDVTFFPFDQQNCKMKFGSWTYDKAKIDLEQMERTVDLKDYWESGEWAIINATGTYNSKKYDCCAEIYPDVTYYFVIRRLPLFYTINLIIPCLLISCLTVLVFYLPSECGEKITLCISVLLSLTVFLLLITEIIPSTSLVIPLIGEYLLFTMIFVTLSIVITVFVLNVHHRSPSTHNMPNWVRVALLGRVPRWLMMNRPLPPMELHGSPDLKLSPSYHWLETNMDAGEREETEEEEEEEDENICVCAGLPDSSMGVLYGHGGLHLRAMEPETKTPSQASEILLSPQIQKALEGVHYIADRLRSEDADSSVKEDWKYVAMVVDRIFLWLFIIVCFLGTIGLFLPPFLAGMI
Chain of Neuronal acetylcholine receptor; alpha2/beta2 (P12390 whole entry): as the sequence (P12390 whole entry) above
Chain of Neuronal acetylcholine receptor; alpha2/beta4 (P12389 whole entry): as the sequence (P12389 whole entry) above
Chain of Neuronal acetylcholine receptor; alpha2/beta4 (P12392 whole entry): as the sequence (P12392 whole entry) above
Chain of Neuronal acetylcholine receptor; alpha4/beta4 (P09483 whole entry): as the sequence (P09483 whole entry) above
Chain of Neuronal acetylcholine receptor; alpha4/beta4 (P12392 whole entry): as the sequence (P12392 whole entry) above

| SMILES | Activity (Mus musculus [1]) | Activity (Mus musculus [2]) | Activity (Mus musculus [3]) | Activity (Mus musculus [4]) [%] | Ki [5] [nM] | Ki [6] [nM] | Ki [7] [nM] | Efficacy [8] [%] | Ki [9] [nM] | Ki [10] [µM] | IC50 [11] [nM] | EC50 [12] [nM] | Ki [13] [nM] | Ratio Ki (Rattus norvegicus) | Efficacy [14] [%] | Ki [15] [nM] | Activity (Mus musculus [16]) |
| --- | --- | --- | --- | --- | --- | --- | --- | --- | --- | --- | --- | --- | --- | --- | --- | --- | --- |
| Cl.OCCc1cc(-c2cncc(OC[C@@H]3CCN3)c2)on1 | Active | Active | Active | 60 | – | – | – | – | – | – | – | – | – | – | – | – | – |
| OCc1cc(-c2cncc(OC[C@@H]3CCN3)c2)on1 | – | – | – | – | 0.31 | 0.32 | 2.9 | 66 | 310 | 6.66 | 16 | 25 | 0.31 | 20000 | 13 | 81 | Active |
